Values joined by “and” are separate entries in the source; they are usually repeats but may differ in a detail not shown here. Equal values may be shown once.
Legend:
[1] = system: Rattus norvegicus; experiment: The saluretic(Cl-) effect of compound was measured in rats after oral administration at 3 mg/kg dose; type: functional
[2] = system: Canis familiaris; experiment: The saluretic(K+) effect of compound was measured in dogs after iv administration at 5 mg/kg dose; K+mequiv/min=20
[3] = system: Rattus norvegicus; experiment: The saluretic(K+) effect of compound was measured in rats after oral administration at 27 mg/kg dose; K+mequiv*100/cage=14; type: functional
[4] = species on record: Rattus norvegicus; experiment: Duration of effect was measured in hypertensive rat.; type: functional
In short: (§1)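 Spontaneously hypertensive rats received the compound orally. The read-out was the maximum fall in mean arterial pressure (mmHg ± SE) and the duration of effect in hours. The number of rats varied by treatment, and the protocol follows an earlier report.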

[5] = system: Rattus norvegicus; experiment: The saluretic(K+) effect of compound was measured in rats after oral administration at 81 mg/kg dose.; type: functional
[6] = system: Rattus norvegicus; experiment: The saluretic(Na+) effect of compound was measured in rats after oral administration at 27 mg/kg dose; Na+ mequiv*100/cage; type: functional
[7] = system: Rattus norvegicus; experiment: The saluretic (Na+)effect of compound was measured in rats after oral administration at 81 mg/kg dose; type: functional
[8] = system: Rattus norvegicus; experiment: The saluretic(Cl-) effect of compound was measured in rats after oral administration at 81 mg/kg dose.; type: functional
[9] = system: Canis familiaris; experiment: The saluretic(Na+) effect of compound was measured in dogs after iv administration at 5 mg/kg dose; Na+ mequiv/min=279
[10] = system: Canis familiaris; experiment: The saluretic(Cl-) effect of compound was measured in dogs after iv administration at 5 mg/kg dose; Cl-mequiv/min=303
[11] = system: Rattus norvegicus; experiment: Saluretic(Na+) effect of compound was measured in rats after oral administration at 3 mg/kg dose; Na+ mequiv*100/cage; type: functional
[12] = system: Rattus norvegicus; experiment: Mean arterial pressure was measured in hypertensive rat at dose of 20 mg/kg, po; type: functional, Artery; in short: as §1
[13] = system: Rattus norvegicus; experiment: The saluretic(K+) effect of compound was measured in rats after oral administration at 3 mg/kg dose; type: functional
[14] = system: Rattus norvegicus; experiment: The saluretic(Cl-) effect of compound was measured in rats after oral administration at 27 mg/kg dose; Cl-mequiv*100/cage=14; type: functional
[15] = system: Rattus norvegicus; experiment: The saluretic (Na+) effect of compound was measured in rats after oral administration at 27 mg/kg dose; Na+ mequiv*100/cage; type: functional
[16] = system: Canis familiaris; experiment: The saluretic(K+) effect of compound was measured in dogs after iv administration at 3 mg/kg dose; K+mequiv/min=20; type: functional, Canis lupus familiaris
[17] = system: Canis familiaris; experiment: The saluretic(Cl-) effect of compound was measured in dogs after iv administration at 3 mg/kg dose; Cl-mequiv/min=303; type: functional, Canis lupus familiaris
[18] = system: Canis familiaris; experiment: The saluretic(Na+) effect of compound was measured in dogs after iv administration at 3 mg/kg dose; Na+ mequiv/min=279; type: functional, Canis lupus familiaris
[19] = system: Rattus norvegicus; experiment: The saluretic (Na+) effect of compound was measured in rats after oral administration at 81 mg/kg dose; Na+ mequiv*100/cage; type: functional
[20] = system: Rattus norvegicus; experiment: The saluretic (Na+) effect of compound was measured in rats after oral administration at 9 mg/kg dose; Na+ mequiv*100/cage; type: functional
[21] = system: Rattus norvegicus; experiment: The saluretic(K+) effect of compound was measured in rats after oral administration at 3 mg/kg dose; K+ mequiv x 100/cage=14; type: functional
[22] = system: Rattus norvegicus; experiment: The saluretic(K+) effect of compound was measured in rats after oral administration at 9 mg/kg dose; K+mequiv*100/cage=14; type: functional
[23] = system: Rattus norvegicus; experiment: Mean arterial pressure was measured in hypertensive rat at dose of 20 mg/kg, ip; conditions: route intraperitoneal
[24] = system: Rattus norvegicus; experiment: The saluretic(Cl-) effect of compound was measured in rats after oral administration at 81 mg/kg dose; Cl-mequiv*100/cage=14; type: functional
[25] = system: Rattus norvegicus; experiment: The saluretic(K+) effect of compound was measured in rats after oral administration at 81 mg/kg dose; K+mequiv*100/cage=14; type: functional
[26] = system: Rattus norvegicus; experiment: The saluretic(Cl-) effect of compound was measured in rats after oral administration at 9 mg/kg dose; Cl-mequiv*100/cage=14; type: functional
[27] = system: Rattus norvegicus; experiment: Saluretic(Na+) effect of compound was measured in rats after oral administration at 3 mg/kg dose; Na+ mequiv x 100/cage; type: functional
[28] = system: Rattus norvegicus; experiment: The saluretic(Cl-) effect of compound was measured in rats after oral administration at 3 mg/kg dose; Cl- mequiv x 100/cage =14; type: functional
[29] = system: Rattus norvegicus; experiment: The saluretic(Cl-) effect of compound was measured in rats after oral administration at 3 mg/kg dose; Cl-mequiv*100/cage=14; type: functional
[30] = system: Rattus norvegicus; experiment: The saluretic(K+) effect of compound was measured in rats after oral administration at 3 mg/kg dose; K+mequiv*100/cage=14; type: functional
[31] = system: Canis familiaris; experiment: The saluretic(K+) effect of compound was measured in dogs after iv administration at 2 mg/kg dose; K+mequiv/min=20; type: functional, Canis lupus familiaris
[32] = system: Canis familiaris; experiment: The saluretic(Cl-) effect of compound was measured in dogs after iv administration; Cl-mequiv/min=303
[33] = system: Canis familiaris; experiment: The saluretic(Na+) effect of compound was measured in dogs after iv administration at 2 mg/kg dose; Na+ mequiv/min=279; type: functional, Canis lupus familiaris
[34] = species on record: Rattus norvegicus; experiment: Duration of effect was measured in hypertensive rat; type: functional; in short: as §1

Structure (SMILES) | Diuretic effects [11] | Max fall ([12]; dose 20 mg/kg) [mmHg] | Diuretic effects ([14]; 27 mg/kg) | Diuretic effects [15] | Diuretic effects [16] | Diuretic effects [17] | Diuretic effects [3] | Diuretic effects [18] | Diuretic effects [19] | Diuretic effects [20] | Diuretic effects [22] | Diuretic effects [24] | Diuretic effects [25] | Diuretic effects [26] | Diuretic effects [14] | Diuretic effects [29] | Diuretic effects [30] | further results
CC(C)(C)c1cc(CN)c(O)c(I)n1 | 178 | 13 | 351 and 444 | 276 |  |  |  |  |  |  |  |  |  |  |  |  |  | Diuretic effects [1]: 279; Diuretic effects [2]: 48; Diuretic effects ([3]; 27 mg/kg): 63 and 83; Duration [4]: >24 h; Diuretic effects [5]: 108; Diuretic effects [6]: 276; Diuretic effects [7]: 330; Diuretic effects [8]: 528; Diuretic effects [9]: 611; Diuretic effects [10]: 729; Diuretic effects [13]: 51
CC(C)(C)c1cc(CN)c(O)cn1 |  |  |  | 22 | 20 | 303 | 15 | 279 | 63 | 8 | 7 | 98 | 23 | 11 | 37 |  |  | Diuretic effects [21]: 14; Max fall [23]: 12 mmHg; Diuretic effects [27]: 14; Diuretic effects [28]: 14
CC(C)(C)c1cc(I)c(O)c(CN)c1 | 146 |  |  | 319 | 66 | 822 | 88 | 716 | 351 | 270 | 77 | 489 | 99 | 364 | 435 | 211 | 51 | Max fall ([12]; dose 0.312 mg/kg, in the assay text read “0.312 mg/kg” for “20 mg/kg”): 26 mmHg
NS(=O)(=O)c1cc(C(=O)O)c(NCc2ccco2)cc1Cl [FUROSEMIDE] |  |  | 213 and 370 | 125 |  |  | 55 |  | 244 | 7 | 14 |  | 77 | 22 |  |  |  | Diuretic effects [31]: 141; Diuretic effects [32]: 1081; Diuretic effects [33]: 960; Max fall ([12]; dose 30 mg/kg, in the assay text read “30 mg/kg” for “20 mg/kg”): 12 mmHg
NS(=O)(=O)c1cc2c(cc1Cl)NCNS2(=O)=O [HYDROCHLOROTHIAZIDE] |  | 25 |  |  | 33 | 156 | 34 | 166 |  |  |  | 143 | 37 |  | 156 | 154 | 34 | Duration [34]: <8 h and 12 h

— ChEMBL document CHEMBL1121906, “2-(Aminomethyl)phenols, a new class of saluretic agents. 2. Synthesis and pharmacological properties of the 5-aza isostere of 2-(aminomethyl)-4-(1,1-dimethylethyl)-6-iodophenol” (1981)
